Measured values: ChEMBL document CHEMBL1817625, “Synthesis of pheophorbide-a conjugates with anticancer drugs as potential cancer diagnostic and therapeutic agents” (Bioorg Med Chem, 2011)
Active and inactive are the calls of the source. The rule behind the calls is not given here.

How the values were obtained:
[1] = tested on: SK-OV-3; test: Cytotoxicity against human SKOV3 cells assessed as inhibition of cell growth at 10 uM after 3 days by SRB assay; assay type: functional, cell-based
Method in brief: (§1)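 Cells were grown in RPMI 1640 with 10% FBS and antibiotic–antimycotic at 37 °C, 5% CO2, and trypsin/EDTA-detached. They were seeded at 50,000 cells/mL and exposed to 10 µM compound for 3 days. For SRB staining, cells were fixed cold for 1 h, stained 1 h at room temperature, washed with 1% acetic acid and solubilized in 10 mM Tris. A515 was read; means of four duplicates were expressed as % of solvent-treated control.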

[2] = tested on: KB; test: Cytotoxicity against human KB cells assessed as inhibition of cell growth at 10 uM after 3 days by SRB assay; assay type: functional, cell-based; method in brief: as §1
[3] = tested on: U-87MG ATCC; test: Cytotoxicity against human U87MG cells assessed as inhibition of cell growth at 10 uM after 3 days by SRB assay; assay type: functional, cell-based; method in brief: as §1
[4] = tested on: HeLa; test: Cellular uptake in human HeLa cells at 10 uM after 48 hrs by confocal microscopic analysis; assay type: ADME, cell-based
Method in brief: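 HeLa cells were seeded in slide dishes in RPMI 1640 overnight. They were then exposed to 10 µM compound in complete medium for 48 h under 95% air/5% CO2 and washed three times with PBS. Confocal imaging used 440 nm excitation, collecting 575–600 nm emission (doxorubicin channel) and 655–755 nm emission (pheophorbide-a channel).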

[5] = tested on: HeLa; test: Cytotoxicity against human HeLa cells assessed as inhibition of cell growth at 10 uM after 3 days by SRB assay; assay type: functional, cell-based
Method in brief: (§2)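 Cells were kept at 37 °C in 5% CO2, HeLa in DMEM and MCF7 in RPMI 1640, each with 10% FBS. They were seeded at 50,000 cells/mL in 96-well plates, exposed to 10 µM compound for 3 days, then fixed in the cold for 1 h. Staining was SRB for 1 h at room temperature with 1% acetic acid washes. Bound dye was released in 10 mM Tris and read at 515 nm. Values are means of four duplicated samples, as a percentage of solvent-treated control.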

[6] = tested on: HCT-116; test: Cytotoxicity against human HCT116 cells assessed as inhibition of cell growth at 10 uM after 3 days by SRB assay; assay type: functional, cell-based; method in brief: as §1
[7] = tested on: PC-3; test: Cytotoxicity against human PC3 cells assessed as inhibition of cell growth at 10 uM after 3 days by SRB assay; assay type: functional, cell-based; method in brief: as §1
[8] = tested on: A549; test: Cytotoxicity against human A549 cells assessed as inhibition of cell growth at 10 uM after 3 days by SRB assay; assay type: functional, cell-based
Method in brief: (§3)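 Cultures were kept in DMEM with 10% FBS and antibiotic–antimycotic at 37 °C, 5% CO2, and detached with trypsin/EDTA. Cells were plated at 50,000 cells/mL and treated with 10 µM compound for 3 days. SRB staining: 1 h cold fixation, 1 h room-temperature stain, 1% acetic acid washes, 10 mM Tris release. A515 was read; the mean of four duplicates was given as % of solvent-treated control.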

[9] = tested on: AT84; test: Cytotoxicity against mouse AT84 cells assessed as inhibition of cell growth at 10 uM after 3 days by SRB assay; assay type: functional, cell-based; method in brief: as §1
[10] = tested on: HepG2; test: Cytotoxicity against human HepG2 cells assessed as inhibition of cell growth at 10 uM after 3 days by SRB assay; assay type: functional, cell-based; method in brief: as §3
[11] = tested on: YD-10B; test: Cytotoxicity against human YD-10B cells assessed as inhibition of cell growth at 10 uM after 3 days by SRB assay; assay type: functional, cell-based; method in brief: as §3
[12] = tested on: MCF7; test: Cytotoxicity against human MCF7 cells assessed as inhibition of cell growth at 10 uM after 3 days by SRB assay; assay type: functional, cell-based; method in brief: as §2

Compound	Drug uptake [4]	growth inhibition (GI) [1]	growth inhibition (GI) [2]	growth inhibition (GI) [3]	growth inhibition (GI) [5]	growth inhibition (GI) [6]	growth inhibition (GI) [7]	growth inhibition (GI) [8]	growth inhibition (GI) [9]	growth inhibition (GI) [10]	growth inhibition (GI) [11]	growth inhibition (GI) [12]
COc1cccc2c1C(=O)c1c(O)c3c(c(O)c1C2=O)C[C@@](O)(C(=O)CO)C[C@@H]3O[C@H]1C[C@H](N)[C@H](O)[C@H](C)O1 [DOXORUBICIN]	Active											
C=Cc1c(C)c2cc3nc(c4c5[nH]c(cc6nc(cc1[nH]2)C(C)=C6CC)c(C)c5C(=O)[C@@H]4C(=O)OC)[C@@H](CCC(=O)N[C@@H]1C[C@@H](O[C@H]2C[C@](O)(C(=O)CO)Cc4c(O)c5c(c(O)c42)C(=O)c2c(OC)cccc2C5=O)O[C@H](C)[C@@H]1O)[C@@H]3C	Active			Active	Active				Active			Active
C=Cc1c(C)c2cc3nc(c4c5[nH]c(cc6nc(cc1[nH]2)C(C)=C6CC)c(C)c5C(=O)[C@@H]4C(=O)OC)[C@@H](CCC(=O)O[C@@H](C(=O)O[C@H]1C[C@@]2(O)[C@@H](OC(=O)c4ccccc4)[C@@H]4[C@]5(OC(C)=O)CO[C@@H]5C[C@H](O)[C@@]4(C)C(=O)[C@H](OC(C)=O)C(=C1C)C2(C)C)[C@@H](NC(=O)c1ccccc1)c1ccccc1)[C@@H]3C			Active		Active						Active	Active

Second part, led by results:

Drug uptake [4]	Compound	growth inhibition (GI) [1]	growth inhibition (GI) [2]	growth inhibition (GI) [3]	growth inhibition (GI) [5]	growth inhibition (GI) [6]	growth inhibition (GI) [7]	growth inhibition (GI) [8]	growth inhibition (GI) [9]	growth inhibition (GI) [10]	growth inhibition (GI) [11]	growth inhibition (GI) [12]
Active	C=Cc1c(C)c2cc3nc(c4c5[nH]c(cc6nc(cc1[nH]2)C(C)=C6CC)c(C)c5C(=O)[C@@H]4C(=O)OC)[C@@H](CCC(=O)Nc1ccc(COC(=O)N[C@@H]2C[C@@H](O[C@H]4C[C@](O)(C(=O)CO)Cc5c(O)c6c(c(O)c54)C(=O)c4c(OC)cccc4C6=O)O[C@H](C)[C@@H]2O)cc1)[C@@H]3C	Active	Active	Active	Active	Active	Active	Active	Active	Active	Active	Active
Active	C=Cc1c(C)c2cc3nc(c4c5[nH]c(cc6nc(cc1[nH]2)C(C)=C6CC)c(C)c5C(=O)[C@@H]4C(=O)OC)[C@@H](CCC(=O)O)[C@@H]3C [PHEOPHORBIDE A]											
Active	C=Cc1c(C)c2cc3nc(c4c5[nH]c(cc6nc(cc1[nH]2)C(C)=C6CC)c(C)c5C(=O)[C@@H]4C(=O)OC)[C@@H](CCC(=O)Oc1ccccc1/C=C/C(=O)N[C@@H]1C[C@@H](O[C@H]2C[C@](O)(C(=O)CO)Cc4c(O)c5c(c(O)c42)C(=O)c2c(OC)cccc2C5=O)O[C@H](C)[C@@H]1O)[C@@H]3C	Active	Active	Active	Active	Active	Active	Active	Active	Active	Active	Active
